Sampled rows, rich in hits. Any-hit rate of the full collection: about 2.9%.
CHO-K1 Ca ag: counter-screen for M1 agonists: effect in parental CHO-K1 cells | activation, % at 3 µM | Fluo-8 calcium fluorescence; scaled to maximal ATP response, vehicle zero | AID 602248, 2012 | hit rate 0.48% among 360,000; in the data active means activation above about 15%;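 further: untransfected CHO-K1 host cells lacking M1 receptor as counterscreen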
CHO-K1 Ca antag: nonselective inhibitor or artifact in parental CHO-K1 cells | AID 602250 | hit rate 0.6% among 360,000 | inhibition, % at 3 µM | ATP-induced calcium, Fluo-8 fluorescence;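 active means inhibition above a per-plate cutoff, the plate's mean sample inhibition plus 3 SD, cut at about 24% in these data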
CHO-K1 Ca PAM: nonselective calcium activators in parental CHO-K1 cells, primary screen, counter-screen for M1 PAM project, cell-based, Fluo-8 calcium fluorescence, full deck, 1536-well | ATP EC20; 0% at ATP EC20, 100% at ATP max | activation, % at 3 µM | hit rate 0.02% among 360,000;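 active means activation above the run cutoff, the mean activation of all test compounds plus 3 SD, cut at about 40% in these data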;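 further: peak over basal fluorescence ratio in a 140 s read after ATP addition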
OX1R antag-1: OX1R (HCRTR1) antagonists, primary screen, fluorescence, CHO/OX1R cells, Fluo-8 calcium, orexin A | hit rate 0.43% among 330,000 | Fluo-8 calcium fluorescence | inhibition, % at 5 µM | AID 434989, 2010;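 active means inhibition above its plate's threshold, mean inhibition of all tested compounds on the plate plus 3 SD, cut at about 37% in these data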
Target sequence (O43613 whole entry, looked up): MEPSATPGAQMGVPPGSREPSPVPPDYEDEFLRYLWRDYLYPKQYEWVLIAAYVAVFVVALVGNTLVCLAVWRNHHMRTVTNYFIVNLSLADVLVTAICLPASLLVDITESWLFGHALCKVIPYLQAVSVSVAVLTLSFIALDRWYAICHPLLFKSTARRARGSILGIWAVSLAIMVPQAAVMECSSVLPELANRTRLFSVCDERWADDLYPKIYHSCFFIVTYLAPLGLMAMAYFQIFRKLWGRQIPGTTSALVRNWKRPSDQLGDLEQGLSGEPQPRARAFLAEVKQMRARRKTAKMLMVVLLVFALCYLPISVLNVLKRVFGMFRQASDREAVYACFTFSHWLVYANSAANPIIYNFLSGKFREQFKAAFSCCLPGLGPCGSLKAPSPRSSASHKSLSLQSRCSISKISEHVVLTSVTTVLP
OX1R antag-2: antagonists of human orexin 1 receptor (OX1R); Orexin/Hypocretin receptor type 1 (Homo sapiens), O43613; OX1R-expressing cells, FRET antagonist read-out; inhibition, % at 6.6 µM; hit rate 1.8% among 330,000; AID 485270, 2010; in the data active means inhibition mostly above about 38%, no sharp cut-off; inactive means mostly below about 40%
CHO parental Ca: ATP-evoked calcium signal inhibitors, parental CHO, primary screen, counter-screen for OX1R antagonist project, cell-based, fluorescence, Fluo-8 calcium dye. parental CHO-K1, ATP-induced calcium, Fluo-8 fluorescence. inhibition, % at 5.6 µM. hit rate 0.63% among 330,000. AID 463079, 2010;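 active means inhibition above that plate's mean sample inhibition plus 3 SD, cut at about 26% in these data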
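Test system: untransfected parental CHO cell line; also added: ATP stimulus; dosing: 5.6 µM, single dose; signal: calcium-sensitive Fluo-8 fluorescence; measure: percent inhibition of ATP-evoked calcium rise, normalized to controls; benchmarks: low control ATP plus DMSO, high control DMSO only; replication: one well per compound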
Hits are given with their value; i = inactive; nt = no result given.

SMILES	CHO-K1 Ca ag	CHO-K1 Ca antag	CHO-K1 Ca PAM	OX1R antag-1	OX1R antag-2	CHO parental Ca
COCCOC(=O)c1[nH]c2c(c1C)C(=O)CC(c1cc(OC)c(OC)c(OC)c1)C2 (stereo unspecified)	i	i	i	i	i	i
CC(=O)c1ccc(NC(=S)NCc2ccco2)cc1	i	i	i	i	i	i
Cc1ccc(S(=O)(=O)Nc2ccc(SC(F)F)cc2)c(C)c1	i	i	i	i	i	43
O=C1c2ccccc2S(=O)(=O)c2cc(N3CCN(c4ccccc4)CC3)ccc21	nt	nt	nt	i	i	i
CCOc1ccc(-c2c(C(=O)N/N=C/c3cccs3)nnn2-c2nonc2N)cc1	i	i	i	i	i	i
O=C(Nc1cccc(S(=O)(=O)NC2=NCCC2)c1)c1cnc(Cl)c(Cl)c1	i	i	i	i	i	i
O=C(CN1CCN(CCN2C(=O)c3cccc4cccc(c34)C2=O)CC1)c1ccc(F)cc1	i	i	i	i	45	i
N#CC1=C(SCC(=O)c2ccccc2)NC2=C(C(=O)CCC2)C1c1ccco1 (stereo unspecified)	i	31.1	i	i	i	i
O=C1N=NC2=C1c1c3ccccc3c(O)n1CC2	i	i	i	i	56	i
CC(=O)c1ccc(NC(=O)c2ccc3nc(C)sc3c2)cc1	i	i	i	i	61	i
CN(CCCC(=O)O)S(=O)(=O)c1ccc2c(c1)C(=O)c1cc(S(=O)(=O)N(C)CCCC(=O)O)ccc1-2	i	i	i	i	51	i
CCN1C(=O)[C@H]2[C@@H](c3ccc(C)cc3)N[C@]3(CCCN(Cc4ccc(F)cc4)C3=O)[C@H]2C1=O	i	25	i	nt	nt	nt
CC[C@]1(C(=O)OC)[C@H]2C(=O)N(C)C(=O)[C@H]2[C@H]2CN=C(SCc3ccc(C(=O)OC)cc3)N21	i	i	i	i	i	i
COC(=O)c1ccccc1S(=O)(=O)N1CCC(C(=O)OCc2ccc([N+](=O)[O-])cc2)CC1	i	i	i	i	i	i
Cn1cc([N+](=O)[O-])c(C(=O)NCC(=O)O)n1	i	i	i	i	i	i
O=C(NCCN1C(=O)S/C(=C/c2cccnc2)C1=O)C1CC(=O)N(Cc2ccccc2)C1 (stereo unspecified)	i	i	i	i	53	i
NC(=O)C1CCN(C(=O)COc2ccc(Nc3ccccc3)cc2)CC1	i	i	i	i	52	i
Cc1cc(/C=C2\NC(=S)N(C)C2=O)ccc1N1CCCC1	76	60	i	72	i	53
CCc1nc2ccc(C(=O)Nc3ccc4c(c3)OCO4)cc2nc1CC	i	i	i	i	35.1	i
O=C(N/N=C/c1ccco1)c1ccc2nc[nH]c2c1	i	i	i	i	i	i
O=C(CCCNS(=O)(=O)c1cccc2nsnc12)NCc1ccccc1	i	i	i	i	i	i
COc1ccc(C(=O)c2ccc(N(C)C)cc2)c(OC)c1	i	i	i	i	i	i
COc1ccc(CNCCc2ccccc2)cc1OCC(N)=O	i	i	i	i	i	i
CCN(Cc1ccccc1)C(=O)Cn1c(=O)n(CC(=O)NCc2ccco2)c(=O)c2sccc21	i	i	i	i	52	i
COc1ccc(NC(=O)CSc2ncccc2C(=O)OC(C)C)cc1OC	i	26.9	i	i	i	i
SMILES	CHO-K1 Ca ag	CHO-K1 Ca antag	CHO-K1 Ca PAM	OX1R antag-1	OX1R antag-2	CHO parental Ca
O=C(CC(=O)N/N=C/c1cccs1)NCc1ccccc1	16	i	i	i	i	i
CN(C1CCCCC1)S(=O)(=O)c1ccc2[nH]c(=O)oc2c1	i	i	i	i	i	i
CCCCN(C(=O)CCC(=O)Nc1cc(C)on1)C(C(=O)NC1CCCC1)c1ccccc1OCC (stereo unspecified)	i	i	i	i	76	i
O=C(O)c1ccc2nc(-c3ccccc3)sc2c1	i	29	i	i	i	i
CC(C(=O)Nc1ccc2c(c1)OCCO2)c1ccc([N+](=O)[O-])cc1 (stereo unspecified)	17.3	i	i	i	i	30.7
Cc1cc(C)c2c(=O)[nH]c(SCC(=O)N3CCCCC3)nc2n1	i	i	i	i	i	i
COc1cccc(NC(=O)Nc2ccncc2)c1	i	i	i	i	i	i
Cc1c(NC(=O)c2cc(-c3ccccc3O)on2)c(=O)n(-c2ccccc2)n1C	i	i	i	i	i	i
Cc1ccsc1C1C2=C(CCCC2=O)Nc2ncnn21 (stereo unspecified)	i	30.9	i	i	i	i
COc1ccc(CC(=O)Nc2ccncc2Cl)cc1	i	i	i	i	i	35
CCOC(=O)c1ccc(NC(=S)NCc2ccccc2)cc1	i	i	i	i	i	i
O=C(N/N=C/c1ccc(-c2ccc(Br)cc2)o1)c1ccc2c(c1)OCO2	i	i	i	i	35.8	i
COc1ccccc1Nc1ncccc1C(=O)NCc1ccccc1	i	i	i	i	75	i
CCN(CC)CCCn1c2c(c(SCC(=O)Nc3cc(C)on3)nc1=O)CCC2	i	i	i	i	i	i
CCCNC1=C(N(C(C)=O)c2cccc(F)c2)C(=O)c2ccccc2C1=O	i	i	i	i	68	i
c1ccc2c(C3OCC4(CCCCC4)CO3)cccc2c1	i	i	i	nt	nt	nt
c1cc(-c2cc3cc4c(cc3cn2)OCO4)cs1	i	i	i	i	70	i
Cc1cccc(C(=O)OCC(=O)c2cccc(Br)c2)c1O	i	i	i	i	i	i
O=c1c2cc(Br)ccc2nc2n1CCCCC2	i	i	i	i	i	i
CC1CCN(C(=O)COC(=O)c2ccc(=O)n(Cc3ccccc3)n2)CC1	i	i	i	i	i	i
Cc1c(C(=O)O)cccc1-c1ccc(/C=C2/NC(=O)N(c3ccccc3)C2=O)o1	i	i	i	i	i	i
Cc1cc(-c2nnc(-c3cccc(Cl)c3)o2)no1	18	i	i	i	i	i
COc1ccccc1NS(=O)(=O)c1ccc(C)c(C(=O)NCCCN2CCCC2=O)c1	i	31	i	i	i	i
O=C(c1ccc([N+](=O)[O-])cc1[N+](=O)[O-])N1CCc2ccccc21	i	i	i	i	i	i
Cc1cccc(C(=O)NCC(=O)N2CCCCCCC2)c1	i	i	i	i	i	i
CCOC(=O)c1ccc(NC(=S)NCCc2ccccc2F)cc1	15	25	i	i	i	i
